BindingDB's records for doi:10.1021/jm3006355 (Bar-Ilan University, 2012)
pEC50: −log10 of the molar value.

Target: P2Y purinoceptor 1 (Meleagris gallopavo, UniProt P49652)
Assay: Agonist activity at turkey P2Y1R expressed in 1321N1 cells assessed as increase in intracellular calcium concentration by spectrofluorimetry
Outline: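 Cell suspensions were treated with nucleotide at various concentrations at 37 °C in 10 mM Hepes-buffered saline pH 7.4 with 1 mM CaCl2 and 1 mM MgCl2. Maximal [Ca2+]i rise was read by dual-excitation spectrofluorometry and fitted to give EC50. Three experiments on separate days.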

P2Y purinoceptor 1, sequence (P49652 whole entry): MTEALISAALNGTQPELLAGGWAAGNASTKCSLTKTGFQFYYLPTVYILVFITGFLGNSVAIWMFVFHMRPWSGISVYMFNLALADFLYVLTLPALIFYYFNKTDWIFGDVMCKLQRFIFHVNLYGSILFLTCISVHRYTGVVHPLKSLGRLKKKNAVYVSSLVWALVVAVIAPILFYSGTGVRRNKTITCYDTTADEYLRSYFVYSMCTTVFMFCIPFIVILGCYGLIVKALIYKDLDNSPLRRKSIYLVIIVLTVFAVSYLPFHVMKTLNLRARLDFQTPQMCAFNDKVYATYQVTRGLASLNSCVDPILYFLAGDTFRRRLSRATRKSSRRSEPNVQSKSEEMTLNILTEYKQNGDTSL

B[P@@](=O)(OC[C@H]1O[C@@H](n2cnc3c(N)nc(SC)nc32)[C@H](O)[C@@H]1O)OP(=O)(O)O
pEC50: 7.47
